Compounds with a hit are over-represented: about 2.9% of the library has one in this group of screens.
E-sel inducer: E-selectin induction on HUVECs; HUVEC E-selectin immunofluorescence imaging; normalized: neutral wells 0, TNF-alpha wells 100; AID 686992; actives 0.37% (n = 260,000); activation, % at 7.58 µM; P16581;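 active means mean E-selectin-positive cell signal at least 10% of the positive control, reached in at least 60% of replicates, without over 20% cell loss; inconclusive means no rule given, readout overlaps actives, possibly toxicity-flagged; inactive means the rest, including those meeting only one limit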
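Assay system: HUVEC, human umbilical vein endothelial cells / Amount: 3,000 HUVEC/well / Controls: TNF-alpha positive control, DMSO neutral control / Compound dosing: single concentration / Medium: EGM-2 over gelatin coat / Evaluation: percent E-selectin-positive cells / Signal: immunofluorescence imaging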
DENV2 CPE rescue: inhibitors of DENV2 cytopathic effect | DENV2-infected cells, cytopathic effect rescue, plate reader | CPE inhibition, % at 9.99 µM | actives 1.7% (n = 350,000); in the data active means CPE inhibition above about 20%, passing the limit was not always enough; inconclusive means no clear call, values can overlap the other calls; tested in BHK-21 cells
SIRT5 block: sirtuin-5 (human) deacylase inhibition; Purified SirT5, succinyl-peptide AMC, trypsin-coupled fluorescence; Q9NXA8; inhibition, % at 15 µM; actives 1.1% (n = 330,000); AID 652115; in the data active means inhibition above about 15%; inconclusive means no clear call, values can overlap the other calls
Target sequence (Q9NXA8 whole entry, looked up): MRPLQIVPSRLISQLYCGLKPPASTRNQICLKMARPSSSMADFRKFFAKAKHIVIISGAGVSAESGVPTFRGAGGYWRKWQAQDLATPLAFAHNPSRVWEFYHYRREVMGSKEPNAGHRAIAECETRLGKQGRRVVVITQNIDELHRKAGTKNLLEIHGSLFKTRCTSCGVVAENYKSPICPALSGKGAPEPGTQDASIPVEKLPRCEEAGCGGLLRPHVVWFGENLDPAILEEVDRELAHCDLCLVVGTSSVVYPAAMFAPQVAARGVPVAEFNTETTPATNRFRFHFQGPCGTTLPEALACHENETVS
Large screens that a line does not name were inactive; ! = a repeat was not active.

O=C(Nc1cccc(Cl)c1Cl)c1csc([C@@H]2O[C@H](CO)[C@@H](O)[C@H]2O)n1	none
COc1ccc(NC(=O)Nc2ccccc2C(N)=O)cc1	none (no result: DENV2 CPE rescue)
CCC(=O)N(C)C[C@@H]1Oc2ncc(C#CC3(O)CCCC3)cc2C(=O)N([C@H](C)CO)C[C@@H]1C	none
C[C@H](CO)N1C[C@H](C)[C@H](CN(C)Cc2ccc(C(=O)O)cc2)Oc2c(NC(=O)c3cnccn3)cccc2C1=O	none
CCn1c(=O)cc(OCC(=O)NCCc2ccc(OC)c(OC)c2)c2ccccc21	SIRT5 block 20 (no result: E-sel inducer)
CC(OC(=O)c1ccc2c(=O)n3c(nc2c1)CCCCC3)C(=O)Nc1ncc(Cl)cc1Cl (centres undefined)	DENV2 CPE rescue inconclusive
COc1ccc2c3c(n(C)c2c1)[C@@H](CO)N(C(=O)C1CC1)CC31CN(Cc2cccc(F)c2)C1	none
O=C(NCC[C@@H]1CC[C@H](NS(=O)(=O)c2cccc(F)c2)[C@H](CO)O1)Nc1cc(F)ccc1F	none
COC(=O)C[C@H]1C[C@H]2c3cc(NC(=O)C4CCOCC4)ccc3O[C@H]2[C@H](CO)O1	DENV2 CPE rescue 45.5 (no result: E-sel inducer)
CSCC[C@H](NS(=O)(=O)c1ccc(C)cc1)C(=O)N1CCC(C(=O)N[C@@H](Cc2ccc(O)cc2)C(=O)O)CC1	none (no result: E-sel inducer, SIRT5 block)
N#C[C@@H]1[C@H](c2ccc(-c3ccccc3)cc2)[C@@H](CO)N1C(=O)Cc1ccccc1	none
CO[C@H]1CN(C)C(=O)c2ccc(NC(C)=O)cc2OC[C@@H](C)N(C(=O)c2ccc(F)cc2)C[C@@H]1C	none
CC(=O)N(C1=C(Cl)C(=O)c2ccccc2C1=O)C1CCCCC1	E-sel inducer 36
C[C@H]1CN([C@@H](C)CO)C(=O)Cc2cc(NC(=O)Cn3cnnn3)ccc2O[C@@H]1CN(C)CC1CC1	none
CO[C@@H]1CN(C)C(=O)c2cc(NC(=O)c3nc4ccccc4s3)ccc2OC[C@@H](C)NC[C@H]1C	none
COC(=O)C1=C(C)N(CCCC(=O)O)C(=O)NC1c1ccc(C(F)(F)F)cc1 (centres undefined)	none
C[C@@H]1CN([C@@H](C)CO)S(=O)(=O)c2ccc(C3=CCCCC3)cc2O[C@H]1CN(C)C(=O)Nc1ccc2c(c1)OCO2	none
COc1ccc(S(=O)(=O)N(C)[C@H]2C[C@H]3c4cc(Oc5ccccc5C)ccc4CCN3C(=O)[C@H]2[C@H](C)O)cc1	SIRT5 block 17.5
N#C[C@@H]1[C@@H](c2ccccc2C2=CCCC2)[C@H](CO)N1C(=O)C1CCOCC1	none
Cc1ccc(CN(C)C[C@H]2OCc3cnnn3CCCC(=O)N([C@@H](C)CO)C[C@@H]2C)cc1	DENV2 CPE rescue inconclusive
COc1ccc(-c2nc3c4ccccc4ccn3c2Cc2ccc(C)cc2)cc1OC	none (no result: SIRT5 block)
C[C@@H]1Cn2cnc(C(=O)N3CCN(C(=O)OC(C)(C)C)CC3)c2C(=O)N1	none (no result: E-sel inducer)
C[C@@H]1CN([C@H](C)CO)S(=O)(=O)c2ccc(C#CC3CCCC3)cc2O[C@H]1CN(C)C	DENV2 CPE rescue 61, SIRT5 block 101 (no result: E-sel inducer)
Cc1c(C(=O)N2CCOCC2)c(S(=O)(=O)Nc2ccccc2)c(C)n1C	SIRT5 block 19 (no result: E-sel inducer)
CC(=O)N(C[C@H]1N[C@H](CO)[C@@H]1c1ccccc1)C(C)C	none
Cc1ccccc1CSc1ccc(-c2ccc3c(c2)OCO3)nn1	DENV2 CPE rescue 51.6 (no result: E-sel inducer, SIRT5 block)
C[C@@H]1CN([C@H](C)CO)C(=O)c2cc(C#CC(C)(C)O)cnc2O[C@H]1CN(C)C(=O)CC1CC1	SIRT5 block 24.8
CC(C)[C@H](NC(N)=O)C(=O)NNC(=O)COc1cccc(C(F)(F)F)c1	none
CN1CCN(C(=O)C[C@@H]2C[C@H]3c4cc(NC(=O)NC5CCCCC5)ccc4O[C@H]3[C@@H](CO)O2)CC1	none
CCCNC(=O)N(C)C[C@@H]1Oc2cc(C#C[C@H](C)O)ccc2S(=O)(=O)N([C@H](C)CO)C[C@H]1C	none
CO[C@H]1CN(C)C(=O)c2cc(NC(=O)c3nc4ccccc4s3)ccc2OC[C@@H](C)NC[C@H]1C	none
C/C(=N/NS(=O)(=O)c1ccc(C)cc1)c1ccc(NC(=O)C(F)(F)F)cc1	DENV2 CPE rescue inconclusive
CC/C(=N\NC(=O)c1ccc2c(c1)OCO2)c1ccccc1	DENV2 CPE rescue 33
COc1ccc(NC(=O)Nc2ccc3c(c2)C(=O)N([C@H](C)CO)C[C@H](C)[C@H](CN(C)C(=O)Nc2ccc4c(c2)OCO4)OCCCC[C@@H](C)O3)cc1	DENV2 CPE rescue 40 (no result: SIRT5 block)
O=C(C[C@@H]1CC[C@@H]2[C@H](COC[C@H](O)CN2Cc2cccc(Cl)c2)O1)N1CCCCC1	none
O=c1c2ccccc2nc2c3ccccc3c(NCc3ccccn3)nn12	SIRT5 block 111.6
CC(C)(C)OC(=O)[C@H](Cc1ccccc1)NC(=O)c1nc[nH]c1C(=O)NC1CCNCC1	none (no result: SIRT5 block)
CNC(=O)C[C@@H]1CC[C@H]2[C@@H](COc3ccc(NC(=O)c4ccc(OC)cc4)cc3C(=O)N2C)O1	DENV2 CPE rescue 63.5
COc1ccc(CN(C)C[C@H]2OCCCC[C@H](C)Oc3ccc(NC(=O)CCC(F)(F)F)cc3C(=O)N([C@@H](C)CO)C[C@@H]2C)cc1	DENV2 CPE rescue 43.7! (no result: E-sel inducer)
CC1CCCN(CCCNC(=O)c2ccc(NC(=O)C3=CSCCO3)cc2)C1 (centres undefined)	none (no result: E-sel inducer)
C/C=C/c1ccccc1[C@H]1[C@@H](C#N)N(C(=O)CN2CCOCC2)[C@@H]1CO	DENV2 CPE rescue 39
C[C@@H]1CCCCO[C@@H](CN(C)Cc2ccc(C(F)(F)F)cc2)[C@@H](C)CN([C@@H](C)CO)C(=O)c2cc(NS(=O)(=O)c3cccs3)ccc2O1	SIRT5 block 18.6
COc1cc2c(cc1NC(=O)/C=C/c1ccc([N+](=O)[O-])cc1)oc1ccccc12	DENV2 CPE rescue 39 (no result: E-sel inducer, SIRT5 block)
Cc1ccc(F)c(S(=O)(=O)NC(=O)C2(C)CCN2C(=O)Cc2cccc3ccccc23)c1 (centres undefined)	none (no result: SIRT5 block)
C[C@@H]1CN([C@H](C)CO)C(=O)Cc2cc(NC(=O)CCCCCC(=O)Nc3ccccc3N)ccc2O[C@@H]1CN(C)Cc1ccc(Oc2ccccc2)cc1	SIRT5 block 16.0 (no result: E-sel inducer)
COc1ccc(CCNS(=O)(=O)c2cc3c4c(c2)C(C)C(=O)N4CCC3)cc1OC (centres undefined)	none (no result: E-sel inducer)
COc1ccc2c3c([nH]c2c1)[C@H](CO)N(C(=O)Nc1ccc(F)cc1)CC31CN(Cc2ccc(F)cc2)C1	none
C[C@@H]1CN([C@@H](C)CO)C(=O)Cc2cc(NC(=O)CCCCCC(=O)Nc3ccccc3N)ccc2O[C@H]1CN(C)Cc1ccc(-c2ccccc2)cc1	DENV2 CPE rescue 25.0 (no result: E-sel inducer)
O=C(CC1CC1)Nc1ccc2c(c1)[C@@H]1C[C@H](CC(=O)NC3CCCC3)O[C@@H](CO)[C@@H]1O2	DENV2 CPE rescue 29.0!
C[C@H](CO)N1C[C@H](C)[C@@H](CN(C)S(C)(=O)=O)Oc2c(NC(=O)Nc3ccccc3)cccc2C1=O	none
COc1ccc(N(C(=O)c2snc(C(N)=O)c2N)C(C(=O)NC2CCCC2)c2ccc(F)cc2)c(OC)c1 (centres undefined)	DENV2 CPE rescue inconclusive
COc1ccc(CCNC(=O)c2cc(C3CC3)on2)cc1OC	none
O=C(Nc1ccccc1N1CCN(C(=O)c2ccc(Cl)cc2)CC1)c1cccc([N+](=O)[O-])c1	none
Cc1cccc(NC(=O)CSc2ncnc3c2oc2ccccc23)c1	none
CN1C[C@@H]2C(c3ccc(Cl)nc3)C3(c4ccc(C#N)cc4)CC2(C3)[C@H]1c1ccccc1 (some centres undefined)	none (no result: SIRT5 block)
Cc1ccccc1C(=O)c1cccn1CC(=O)NCCCN1CCCCC1	none
COc1ccc(COCCN2CCN(S(=O)(=O)c3ccc(C)cc3)CCC2=O)cc1	DENV2 CPE rescue 79 (no result: SIRT5 block)

Screening data deposited in PubChem by Broad Institute.
